Where two headings read alike, the source gives them in different places.
Key:
[1] = system: Staphylococcus aureus ATCC 29213; assay: Broth macrodilution antimicrobial susceptibility; format: cell-based; settings: S. aureus ATCC 29213; two-fold dilution from 3% boric acid / 9% zinc borate
[2] = system: Enterococcus faecalis ATCC 29212; assay: Broth macrodilution antimicrobial susceptibility; format: cell-based; settings: E. faecalis ATCC 29212; two-fold dilution from 3% boric acid / 9% zinc borate
Procedure, shortened: (§1)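 Broth macrodilution run per CLSI recommendations in Cationized Mueller Hinton Broth. Ten tubes per strain held two-fold serial dilutions of boric acid (top 3%) or zinc borate (top 9%). MIC was read from the tubes. For MBC, every tube without growth was subcultured onto solid medium, and MBC was the lowest concentration giving no growth.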

[3] = system: Streptococcus pyogenes ATCC 19615; assay: Broth macrodilution antimicrobial susceptibility; format: cell-based; settings: S. pyogenes ATCC 19615; two-fold dilution from 3% boric acid / 9% zinc borate
Procedure, shortened: as §1

[4] = system: Escherichia coli ATCC 25922; assay: Broth macrodilution antimicrobial susceptibility; format: cell-based; settings: E. coli ATCC 25922; two-fold dilution from 3% boric acid / 9% zinc borate
Procedure, shortened: as §1

[5] = system: Klebsiella pneumoniae ATCC 700603; assay: Broth macrodilution antimicrobial susceptibility; format: cell-based; settings: K. pneumoniae ATCC 700603; two-fold dilution from 3% boric acid / 9% zinc borate
Procedure, shortened: as §1

[6] = system: Pseudomonas aeruginosa ATCC 9027; assay: Broth macrodilution antimicrobial susceptibility; format: cell-based; settings: P. aeruginosa ATCC 9027; two-fold dilution from 3% boric acid / 9% zinc borate
Procedure, shortened: as §1

[7] = system: Acinetobacter baumannii ATCC 19606; assay: Broth macrodilution antimicrobial susceptibility; format: cell-based; settings: A. baumannii ATCC 19606; two-fold dilution from 3% boric acid / 9% zinc borate
Procedure, shortened: as §1

[8] = system: Proteus mirabilis ATCC 25933; assay: Broth macrodilution antimicrobial susceptibility; format: cell-based; settings: P. mirabilis ATCC 25933; two-fold dilution from 3% boric acid / 9% zinc borate
Procedure, shortened: as §1

[9] = system: Candida albicans ATCC 10231; assay: Broth macrodilution antimicrobial susceptibility; format: cell-based; settings: C. albicans ATCC 10231; two-fold dilution from 3% boric acid / 9% zinc borate
Procedure, shortened: (§2)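 Fungal strains were tested by CLSI-based broth macrodilution in RPMI 1640. Each strain had ten tubes of two-fold serial dilutions starting at 3% boric acid or 9% zinc borate. Tubes showing no growth were plated onto solid media to find the lowest concentration without growth (MBC).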

[10] = system: Aspergillus niger ATCC 16888; assay: Broth macrodilution antimicrobial susceptibility; format: cell-based; settings: A. niger ATCC 16888; two-fold dilution from 3% boric acid / 9% zinc borate
Procedure, shortened: as §2

[11] = system: L929 (mouse fibroblast) cell line; assay: Cytotoxicity / cell viability by MTT method; format: cell-based; settings: for IC50: read-out: IC50 dose that caused 50% decrease in cell proliferation, L929 cells, MTT
L929 cells = assay: Cell migration test; format: cell-based, mouse; settings: 24 h vs 0 h
Procedure, shortened: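 L929 fibroblasts (ATCC) were grown in DMEM with 10% FBS at 37°C and 5% CO₂. After the fourth passage they were seeded into 24-well plates at 2 × 10⁵ cells/ml and left 24 h to form a monolayer. Each well got one vertical scratch with a sterile pipette tip and was imaged at 0 h. Treatment followed (zinc borate 0.10–0.001 mM; boric acid 1000–0.001 mM), with re-imaging at 12 and 24 h (10x) to measure closure percentage.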

[12] = system: L929 (mouse fibroblast) cell line; assay: Antioxidant ability: protection against H2O2 oxidative stress, MTT method; format: cell-based; settings: read-out: EC50 dose, which increased the proliferative concentration by 50%, L929 cells, 0.4 mM H2O2 stress

Compound	MBC (%) [1]	MIC (%) [2]	MBC (%) [3]	MIC (%) [3]	MBC (%) [4]	MIC (%) [4]	MIC (%) [5]	MIC (%) [7]	MBC (%) [8]	MIC (%) [8]	MBC (%) [9]	MBC (%) [10]	migration recovery (closure) percentage (L929 cells; 0.025 mM)	other results
OB(O)O [Boric acid, Boric Acid]	0.75%	1.5%	3%	0.0058%	1.5%	0.375%	0.75%	0.375%	3%	0.75%	0.0058%	0.1875%	81.05%	MIC (%) [1]: 0.75%; MBC (%) [6]: no bactericidal effect; MIC (%) [6]: 0.75%; Proliferative or inhibitory effect on L929 cells versus control ([11]; 0.001 mM-1000 mM, 24th, 48th, 72nd hours, except 100 mM and 500 mM at 24th hour, 100 mM at 48th hour): no significant proliferation or inhibition was observed; migration recovery (closure) percentage (L929 cells; 0.001 mM): 86.91%; migration recovery (closure) percentage (L929 cells; 0.01 mM): 70.81%; migration recovery (closure) percentage (L929 cells; 0.05 mM): 83.57%; migration recovery (closure) percentage (L929 cells; 0.10 mM): 77.98%; migration recovery (closure) percentage (L929 cells; 0.25 mM): 86.54%; migration recovery (closure) percentage (L929 cells; 0.50 mM): 80.92%; migration recovery (closure) percentage (L929 cells; 0.75 mM): 83.24%; migration recovery (closure) percentage (L929 cells; 1 mM): 73.18%; migration recovery (closure) percentage (L929 cells; 50 mM): 87.55%; migration recovery (closure) percentage (L929 cells; 250 mM): 75.56%; migration recovery (closure) percentage (L929 cells; 500 mM): 70.05%; migration recovery (closure) percentage (L929 cells; 750 mM): 81.62%; migration recovery (closure) percentage (L929 cells; 1000 mM): 62.46%
Zinc borate	4.5%	0.0351%	0.2812%	0.0175%	0.5625%	0.0351%	0.1406%	1.125%	>9%	4.5%	0.0175%	>9%	88.13%	MBC (%) [2]: >9%; MBC (%) [5]: 2.25%; MBC (%) [7]: 9%; IC50 ([11]; 24th hour): 133 µM; IC50 ([11]; 48th hour): 197 µM; IC50 ([11]; 72nd hour): 142 µM; EC50 ([12]; 24th hour): 51 µM; EC50 ([12]; 48th hour): 15 µM; EC50 ([12]; 72nd hour): 11 µM
